CCR6 antag: CCR6 receptor antagonists, primary screen, cell-based, CHO-K1, luminescence, beta-arrestin, uHTS. C-C chemokine receptor type 6 (Homo sapiens), P51684. inhibition, % at 20 µM. CHO-K1 CCR6 PathHunter beta-arrestin, CCL20-stimulated. 340,000 compounds, 0.49% hits. AID 493098, 2011;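 active = compounds whose inhibition of the agonist-driven luminescence signal at 20 µM reaches about 50%, limit read from the data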;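 note: cells stimulated with CCL20 at 14 nM final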
Target sequence (P51684 whole entry, looked up): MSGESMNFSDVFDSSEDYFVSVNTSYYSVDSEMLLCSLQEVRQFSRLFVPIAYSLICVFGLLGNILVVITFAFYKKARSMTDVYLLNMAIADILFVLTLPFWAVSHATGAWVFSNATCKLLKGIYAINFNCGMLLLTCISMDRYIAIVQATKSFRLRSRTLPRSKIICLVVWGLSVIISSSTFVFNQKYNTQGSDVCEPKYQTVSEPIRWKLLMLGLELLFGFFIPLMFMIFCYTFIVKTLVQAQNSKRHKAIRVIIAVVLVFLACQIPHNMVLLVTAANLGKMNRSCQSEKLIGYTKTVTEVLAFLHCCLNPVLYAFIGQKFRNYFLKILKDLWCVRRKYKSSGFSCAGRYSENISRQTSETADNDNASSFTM
APJ antagonist: antagonists of human apelin receptor APJ, primary screen, CHO-K1 cells, beta-arrestin complementation, luminescence; 330,000 compounds, 0.32% hits; AID 2521, 2010; inhibition, % at 20 µM; P35414;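 active = inhibition above about 40% at 20 µM, limit read from the data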;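 note: cells challenged with 10 nM apelin-13 agonist together with compound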
CXCR6 inh: CXCR6 receptor inhibitors, primary screen, cell-based, beta-arrestin, luminescence, CHO-K1 PathHunter, 1536-well; 360,000 compounds, 0.36% hits; inhibition, % at 20 µM; in the data active = inhibition above about 34%, passing the limit was not always enough;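 note: antagonist mode with CXCL16 agonist at 10 nM final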
NTR1 agonist: agonists of human NTR1, primary screen, imaging, U2OS cells, beta-arrestin-GFP, high content; Neurotensin receptor type 1 (Homo sapiens), P30989; NTR1-U2OS beta-arrestin-GFP spot imaging, agonist mode; activation, % at 20 µM; 330,000 compounds, 0.17% hits;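 active = activation at or above 40% of the spot to cytoplasm intensity ratio, with at least 20 cells analyzed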
HTR2A ag: mouse Htr2a agonists via beta-arrestin recruitment, primary screen, cell-based, luminescence; 5-hydroxytryptamine receptor 2A (Mus musculus), P35363; CHO-K1 mHTR2A beta-arrestin complementation; percent of 30 µM serotonin response; activation, % at 7.6 µM; 360,000 compounds, 0.66% hits;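 active = activation above a run cutoff, the mean activation of all tested compounds plus 3 SD, cut at about 14% in these data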
APJ ag: agonists of human apelin receptor APJ, primary screen, CHO-K1 cells, PathHunter beta-arrestin, luminescence; 0% DMSO wells, 100% apelin; P35414; activation, % at 20 µM; 330,000 compounds, 0.11% hits;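 active = activation more than six SD over the plate average, tested at 20 µM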
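Test system: CHO-K1 APJ beta-arrestin complementation cell line. Amount: cell density 1000 per well. Controls: DMSO negative, 10 nM Apelin-13 positive. Signal: luminescent beta-gal fragment complementation, chemiluminescent substrate. Read-out basis: agonist-driven arrestin binding to APJ. Timing: compound stimulation 90 min at 25 °C, detection 60 min.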
APJ antag confirm: APJ antagonists blocking beta-arrestin recruitment, confirmation, cell-based, luminescence, single concentration, uHTS hits; AID 2766, 2010; inhibition, % at 20 µM; antagonist mode; shares compounds with APJ antagonist; 950 compounds, 66% hits; in the data active = inhibition above about 50%
Each line names hits and unclear results; the compound was inactive in the other large screens (follow-up assays come after a bar, where shown). Hits are enriched below; roughly 1.5% of the tested compounds scored in any of these assays.

CC1CCCC(NC(=O)CCNC(=O)c2ccccc2Cl)C1C (centres undefined)	none
N#Cc1ccc(S(=O)(=O)N2CCN(C(=O)c3cn(-c4ccccc4)nc3-c3cccnc3)CC2)cc1	none (no result: APJ antagonist, NTR1 agonist, APJ ag)
O=c1cc(-c2ccccc2Cl)oc2cccc(O)c12	none
CCn1nc(C)cc1-c1nnc(Sc2ncc([N+](=O)[O-])s2)n1C	CCR6 antag 97, APJ antagonist 57, CXCR6 inh 84 | APJ antag confirm 65
N#C/C(=N\Nc1ccc(S(=O)(=O)N2CCCCCC2)cc1)C(N)=S	APJ antagonist 48 | APJ antag confirm 64
Cc1[nH]n(-c2ccccc2)c(=O)c1C(C[N+](=O)[O-])c1ccccc1Cl (centres undefined)	none
CCOC(=O)c1ccc(S(=O)(=O)NNC(=O)c2cccc(N(C)C)c2)cc1	APJ antagonist 50 | APJ antag confirm inactive
O=S(=O)(NCc1ccc(F)cc1)c1ccc(-n2cccn2)cc1	none
CN(C)CCCN(C(=O)c1ccc(Br)s1)c1nc2cc3c(cc2s1)OCCO3	none
Oc1ccccc1-c1nc(NCC2CCCO2)c2ccccc2n1 (centres undefined)	none
Cc1cc(C(=O)CSc2nnc(CCC(N)=O)n2C)c(C)n1C1CC1	none
N/C(=N\OC(=O)c1ccc2ccccc2c1)c1ccncc1	none
CCN1C(=O)C(=Cc2cccc(OC)c2Oc2ccc([N+](=O)[O-])cc2[N+](=O)[O-])SC1=S	CCR6 antag 60, APJ antagonist 50, CXCR6 inh 42 | APJ antag confirm 71
C[C@H](NC(=O)c1[nH]cnc1C(=O)Nc1ccccc1)c1ccccc1	none
COc1cc(/C=C2\SC(=O)NC2=O)ccc1Oc1ccc([N+](=O)[O-])cc1[N+](=O)[O-]	none
COc1cc(NS(=O)(=O)c2ccc(C)cc2)c2ncccc2c1	APJ antagonist 72 | APJ antag confirm 63
NS(=O)(=O)c1ccc(N=Nc2c(O)ccc3ccccc23)cc1	none
CC(C)(C)C(=O)Nc1nnc(SCC(=O)NC2CCCC2)s1	none
Cc1cc(C)n(CCc2nc(-c3ccco3)cs2)n1	APJ antagonist 56 | APJ antag confirm inactive
COC(=O)C(CC(C)C)NC(=O)C(Cc1ccccc1)NC(=O)C1CCCN1C(=O)OC(C)(C)C (centres undefined)	CCR6 antag 52, APJ antagonist 48 | APJ antag confirm inactive
CCOC(=O)N1CCC(NC(=O)CCCN2C(=O)CSc3ncccc32)CC1	none
COc1ccc(C2CC(=O)Oc3cc(O)cc(O)c32)cc1 (centres undefined)	none
Oc1ccc(CCC2CCCCN2Cc2nc(C3CC3)no2)cc1 (centres undefined)	none
CC(=O)N1c2ccc(S(=O)(=O)NCCC(=O)Nc3ccc(C)c(F)c3)cc2CC1C (centres undefined)	none
CSC(=NCc1ccco1)NC#N	APJ antagonist 43.6 | APJ antag confirm inactive
Cc1ccc(S(=O)(=O)Nc2cccc3cccnc23)cc1	CCR6 antag 86, APJ antagonist 76, CXCR6 inh 70 | APJ antag confirm 96
COC(=O)c1c(-c2ccccc2)nn(-c2ccccc2)c1C(=O)OC	none
CC(C)CN(C(=O)COC(=O)CN1C(=O)c2ccccc2C1=O)c1c(N)n(Cc2ccccc2)c(=O)[nH]c1=O	none
CC1CC=CCC1(CO)CO (centres undefined)	none (no result: APJ antagonist, NTR1 agonist, APJ ag)
O=[N+]([O-])c1ccc(O)c(/C=N/Nc2ccc(Cl)nn2)c1	CCR6 antag 90, APJ antagonist 55, CXCR6 inh 79 | APJ antag confirm 81
Cc1ccccc1NCC(=O)c1ccc(Br)cc1	APJ antagonist 46.2 | APJ antag confirm 99.5
O=C(Nc1ccc(Oc2ccc(NC(=O)Nc3ccccc3Cl)cc2)cc1)Nc1ccccc1Cl	none
CC(=O)Nc1cccc(C(=O)/C=C/c2ccc(/C=C/C(=O)c3cccc(NC(C)=O)c3)cc2)c1	none (no result: CCR6 antag, CXCR6 inh, HTR2A ag)
Oc1c(C(c2ccccc2Cl)N2CCCC2)ccc2cccnc12 (centres undefined)	APJ antagonist 56 | APJ antag confirm 56
CCn1nnnc1NCc1c(OC)ccc2ccccc12	none
Cc1ccc(S(=O)(=O)N/N=C/c2ccc3nccnc3c2)cc1	CCR6 antag 56, APJ antagonist 58 | APJ antag confirm 88
Cc1nnc(SCC(=O)NC2CCCC2)n1-c1ccccc1	none
COc1ccc(NC(=S)NC(NC(=O)c2cccc3ccccc23)C(Cl)(Cl)Cl)c([N+](=O)[O-])c1 (centres undefined)	none
O=C(Nc1nc2ccc(F)cc2s1)c1ccccn1	CCR6 antag 65.1, APJ antagonist 77.0 (no result: CXCR6 inh, HTR2A ag) | APJ antag confirm 68.2
O=C(c1ccco1)C(O)c1ccco1 (centres undefined)	CCR6 antag 58, APJ antagonist 52 | APJ antag confirm 98
Cc1cccc(C(=O)Nc2cccc3c2CCCC3)c1	none
CN(C)c1ccc(/C=C2\N=C(c3ccc(Cl)c([N+](=O)[O-])c3)NC2=O)cc1	CCR6 antag 63, APJ antagonist 52, CXCR6 inh 45 | APJ antag confirm 104
COc1ccc(Nc2ccc([N+](=O)[O-])c3nonc23)c(OC)c1	CCR6 antag 60.0, APJ antagonist 44.3, CXCR6 inh 44.5 | APJ antag confirm 78.1
CC(C)c1nc(C#N)c(NN)o1	APJ antagonist 42 | APJ antag confirm 66
COc1cccc(N(CC(=O)NC2CCCC2)C(=O)CCC(=O)Nc2cc(C)on2)c1	none
Cc1ccc(-n2c(N)c(C(=O)NCc3ccco3)sc2=S)cc1	none
COc1ccc(-n2nc3c(N4CCC(C(=O)N5CCCCCC5)CC4)nnc(C)c3c2C)cc1	none
O=C(CCS(=O)(=O)c1ccc(F)cc1)Nc1nc(-c2ccccn2)cs1	none
Nc1[nH]c2cc([N+](=O)[O-])ccc2c1-c1ccccn1	APJ antagonist 47 | APJ antag confirm 100
O=C(COC(=O)c1cccnc1Cl)c1ccc(Cl)cc1Cl	APJ antagonist 58 | APJ antag confirm 60
Cn1c(=O)c2c(nc(N3CCNCC3)n2Cc2cccc3ccccc23)n(C)c1=O	CCR6 antag 62, APJ antagonist 57, CXCR6 inh 47 | APJ antag confirm 99
